For one test, the system named is L1210. The test is described as follows: Effective concentration required to inhibit by 50% the growth of L1210 cells. The test is classed as functional, cell-based. The note with it: Mus musculus. Put shortly:
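Mouse L1210 leukemia cells were grown in RPMI 1640 with 5% fetal calf serum, penicillin and streptomycin at 37 °C in humidified air–5% CO2, and seeded at 5 × 10⁴ cells/mL. Compounds dissolved in 50% ethanol were added at four concentrations. EC50 is the concentration giving 50% growth inhibition after 48 h, measured by cell protein content.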

For a further test, the system named is HeLa. The test can be described thus: Effective concentration required to inhibit by 50% the growth of HeLa S3 cells. The test is classed as functional, cell-based. To be noted: Homo sapiens. The essentials: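 HeLa S3 cultures were given compounds dissolved in water, at final concentrations of 0.005–5 μg/mL in the incubation medium. EC50 is the concentration that inhibited the increment of cellular protein by 50%, read from dose-response curves.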

In test [1] the test system is P338. The test is described as follows: Ratio of medium survival time expressed as percent of untreated controls (dose 12.5 mg/kg). The test is classed as functional, Mus musculus. The essentials: (§1)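 BDF1 mice inoculated ip on day 0 with 10^6 P388 lymphocytic leukemia cells. Drug given ip on days 1–5 following NCI protocols, at the dose stated. Eight mice per treatment group. Mean survival time was computed per group, and % T/C = (MST treated/MST control) × 100.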

For test [2], the system named is P338. The test can be described thus: Survivor recorded on day 4 after day of first injection as a measure of drug toxicity (dose 1.6 mg/kg); 8/8. The test is classed as functional, Mus musculus.
Test [3] concerns P338. The test is described as follows: Survivor recorded on day 4 after day of first injection as a measure of drug toxicity (dose 50 mg/kg); 0/8. The test is classed as functional, Mus musculus.
The test system of test [4] is P338. The test is described as follows: Ratio of medium survival time expressed as percent of untreated controls (dose 3.12 mg/kg). The test is classed as functional, Mus musculus. The essentials:
as §1

Test [5] relates to P338. The test can be described thus: Ratio of medium survival time expressed as percent of untreated controls (dose 6.25 mg/kg). The test is classed as functional, Mus musculus. Put shortly: as §1
Test [6] relates to P338. The test can be described thus: Ratio of medium survival time expressed as percent of untreated controls (dose 1.6 mg/kg). The test is classed as functional, Mus musculus. Put shortly: as §1
In test [7] the test system is P338. The test can be described thus: Survivor recorded on day 4 after day of first injection as a measure of drug toxicity (dose 6.25 mg/kg); 8/8. The test is classed as functional, Mus musculus.
The subject of test [8] is P338. The test can be described thus: Survivor recorded on day 4 after day of first injection as a measure of drug toxicity (dose 3.12 mg/kg); 8/8. The test is classed as functional, Mus musculus.
Test [9] relates to P338. The test is described as follows: Ratio of medium survival time expressed as percent of untreated controls (dose 25 mg/kg); Toxic. The test is classed as functional, organism-based. On the set-up: dose 25 mg/kg. To be noted: Mus musculus, at 25 mg/kg.
The test system of test [10] is P338. The test is described as follows: Survivor recorded on day 4 after day of first injection as a measure of drug toxicity (dose 25 mg/kg); 6/8. The test is classed as functional, Mus musculus.
The subject of test [11] is P338. The test can be described thus: Survivor recorded on day 4 after day of first injection as a measure of drug toxicity (dose 12.5 mg/kg); 8/8. The test is classed as functional, Mus musculus.
Test [12] concerns P338. The test is described as follows: Ratio of medium survival time expressed as percent of untreated controls(dose 3.12 mg/kg). The test is classed as functional, Mus musculus. The essentials: as §1
Test [13] has as its system P338. The test is described as follows: Survivor recorded on day 4 after day of first injection as a measure of drug toxicity(dose 3.12 mg/kg); 6/6. The test is classed as functional, Mus musculus.
Test [14] relates to P338. The test can be described thus: Ratio of medium survival time expressed as percent of untreated controls(dose 6.25 mg/kg). The test is classed as functional, Mus musculus. Put shortly:
as §1

Test [15] deals with P338. The test is described as follows: Ratio of medium survival time expressed as percent of untreated controls(dose 25 mg/kg). The test is classed as functional, Mus musculus. The essentials:
as §1

Test [16] has as its system P338. The test can be described thus: Survivor recorded on day 4 after day of first injection as a measure of drug toxicity(dose 12.5 mg/kg); 6/6. The test is classed as functional, Mus musculus.
For test [17], the system named is P338. The test is described as follows: Survivor recorded on day 4 after day of first injection as a measure of drug toxicity(dose 6.25 mg/kg); 6/6. The test is classed as functional, Mus musculus.
Test [18] has as its system P338. The test is described as follows: Survivor recorded on day 4 after day of first injection as a measure of drug toxicity(dose 25 mg/kg); 6/6. The test is classed as functional, Mus musculus.
The subject of test [19] is P338. The test can be described thus: Ratio of medium survival time expressed as percent of untreated controls(dose 12.5 mg/kg). The test is classed as functional, Mus musculus. The essentials:
as §1

In test [20] the test system is P338. The test can be described thus: Survivor recorded on day 4 after day of first injection as a measure of drug toxicity (dose 10 mg/kg); 8/8. The test is classed as functional, Mus musculus.
In test [21] the test system is P338. The test is described as follows: Ratio of medium survival time expressed as percent of untreated controls (dose 10 mg/kg). The test is classed as functional, Mus musculus. The essentials: as §1
Test [22] deals with P338. The test can be described thus: Survivor recorded on day 4 after day of first injection as a measure of drug toxicity(dose 1.25 mg/kg); 8/8. The test is classed as functional, Mus musculus.
The test system of test [23] is P338. The test can be described thus: Ratio of medium survival time expressed as percent of untreated controls(dose 40 mg/kg); Toxic. The test is classed as functional, organism-based. Further details: dose 40 mg/kg. The note with it: Mus musculus, at 40 mg/kg. Put shortly: as §1
Test [24] deals with P338. The test can be described thus: Ratio of medium survival time expressed as percent of untreated controls (dose 2.5 mg/kg). The test is classed as functional, Mus musculus. The essentials:
as §1

For test [25], the system named is P338. The test can be described thus: Ratio of medium survival time expressed as percent of untreated controls (dose 5 mg/kg). The test is classed as functional, Mus musculus. The essentials:
as §1

In test [26] the test system is P338. The test can be described thus: Survivor recorded on day 4 after day of first injection as a measure of drug toxicity (dose 20 mg/kg); 8/8. The test is classed as functional, Mus musculus.
Test [27] concerns P338. The test is described as follows: Survivor recorded on day 4 after day of first injection as a measure of drug toxicity (dose 5 mg/kg); 8/8. The test is classed as functional, Mus musculus.
Test [28] concerns P338. The test is described as follows: Survivor recorded on day 4 after day of first injection as a measure of drug toxicity (dose 40 mg/kg); 8/8. The test is classed as functional, Mus musculus.
In test [29] the test system is P338. The test is described as follows: Ratio of medium survival time expressed as percent of untreated controls (dose 20 mg/kg). The test is classed as functional, Mus musculus. Put shortly:
as §1

Test [30] concerns P338. The test can be described thus: Survivor recorded on day 4 after day of first injection as a measure of drug toxicity (dose 2.5 mg/kg); 8/8. The test is classed as functional, Mus musculus.
Test [31] has as its system P338. The test can be described thus: Ratio of medium survival time expressed as percent of untreated controls(dose 1.25 mg/kg). The test is classed as functional, Mus musculus. The essentials:
as §1

Test [32] has as its system P338. The test can be described thus: Survivor recorded on day 4 after day of first injection as a measure of drug toxicity(dose 25 mg/kg); 8/8. The test is classed as functional, Mus musculus.
The subject of test [33] is P338. The test can be described thus: Ratio of medium survival time expressed as percent of untreated controls(dose 50 mg/kg). The test is classed as functional, Mus musculus. Put shortly:
as §1

Test [34] relates to P338. The test is described as follows: Survivor recorded on day 4 after day of first injection as a measure of drug toxicity(dose 6.25 mg/kg); 8/8. The test is classed as functional, Mus musculus.
The subject of test [35] is P338. The test is described as follows: Survivor recorded on day 4 after day of first injection as a measure of drug toxicity(dose 3.12 mg/kg); 8/8. The test is classed as functional, Mus musculus.
Test [36] deals with P338. The test is described as follows: Ratio of medium survival time expressed as percent of untreated controls(dose 1.5 mg/kg). The test is classed as functional, Mus musculus. Put shortly: as §1
For test [37], the system named is P338. The test can be described thus: Survivor recorded on day 4 after day of first injection as a measure of drug toxicity(dose 1.5 mg/kg); 8/8. The test is classed as functional, Mus musculus.
Test [38] concerns P338. The test can be described thus: Survivor recorded on day 4 after day of first injection as a measure of drug toxicity(dose 50 mg/kg); 8/8. The test is classed as functional, Mus musculus.
Test [39] has as its system P338. The test is described as follows: Survivor recorded on day 4 after day of first injection as a measure of drug toxicity(dose 12.5 mg/kg); 8/8. The test is classed as functional, Mus musculus.

Values after ≈ are worked out from the molar mass of the structure shown. Where only a bound is given, the exact number is not on record here.

This passage reports EC50, T/C and Survival results from ChEMBL document CHEMBL1123978, “Synthesis and antineoplastic evaluation of 1,4-bis(aminoalkanamido)-9,10-anthracenediones” (J Med Chem, 1988).

Consider `O=C(CNCCO)Nc1ccc(NC(=O)CNCCO)c2c1C(=O)c1ccccc1C2=O`, for which the 50% effective concentration (EC50) is over 5 µg/mL in the test with L1210 and 1.41 µg/mL (≈ 3.2 µM) with HeLa.

As to `CN(C)CCC(=O)Nc1ccc(NC(=O)CCN(C)C)c2c1C(=O)c1ccccc1C2=O`, the T/C in the test with P338 [1] is 100%; with P338 [4] it was 91%; with P338 [5], 100%; in the test on P338 [6], 91%; in the test with P338 [9] it was “Toxic”. In addition, the Survival was 8 in the test with P338 [2]; 0 with P338 [3]; 8 in the test on P338 [7]; 8 in the test on P338 [8]; 6 in the test with P338 [10]; 8 in the test with P338 [11]. For the same compound, the half-maximal effective concentration (EC50) is 0.36 µg/mL (≈ 0.825 µM) with L1210 and 0.05 µg/mL (≈ 0.115 µM) with HeLa.

Take `O=C1c2ccccc2C(=O)c2c(NCCNCCO)ccc(NCCNCCO)c21` [AMETANTRONE]: the T/C with P338 [12] was 190%; with P338 [14], 210%; in the test on P338 [15] it was 200%; with P338 [19], 300%. Besides, the Survival with P338 [13], in the test on P338 [16], in the test on P338 [17] and in the test on P338 [18] was 6 in each case. For the same compound, the results for the half-maximal effective concentration (EC50) in the test on L1210 and in the test on HeLa were 1.77 µg/mL (≈ 4.29 µM) and 0.17 µg/mL (≈ 0.412 µM), respectively.

Consider `CN(C)CC(=O)Nc1ccc(NC(=O)CN(C)C)c2c1C(=O)c1ccccc1C2=O`, for which the EC50 with L1210 amounted to 2.26 µg/mL (≈ 5.53 µM); in the test with HeLa, 0.39 µg/mL (≈ 0.955 µM).

As to `O=C1c2c(O)ccc(O)c2C(=O)c2c(NCCNCCO)ccc(NCCNCCO)c21` [MITOXANTRONE], the EC50 was over 5 µg/mL in the test with L1210 and 0.55 µg/mL (≈ 1.24 µM) in the test on HeLa.

Consider `CNCCC(=O)Nc1ccc(NC(=O)CCNC)c2c1C(=O)c1ccccc1C2=O`, for which the Survival in the test with P338 [20], with P338 [22], in the test with P338 [26], with P338 [27], with P338 [28] and in the test with P338 [30] was 8 throughout. Further, the T/C in the test on P338 [21] is 130%; with P338 [23], “Toxic”; with P338 [24] it was 120%; with P338 [25], 130%; in the test with P338 [29], 120%; in the test with P338 [31], 110%. In addition, the EC50 turned out to be 1.28 µg/mL (≈ 3.13 µM) with L1210 and 0.08 µg/mL (≈ 0.196 µM) in the test on HeLa.

Regarding `CNCC(=O)Nc1ccc(NC(=O)CNC)c2c1C(=O)c1ccccc1C2=O`, the T/C with P338 [12] is reported as 100%; with P338 [33], 111%; in the test with P338 [14], 111%; in the test on P338 [15] it was 100%; in the test on P338 [36], 100%; in the test with P338 [19] it was 100%. In addition, the Survival in the test on P338 [32], with P338 [34], in the test on P338 [35], in the test with P338 [37], in the test with P338 [38] and in the test with P338 [39] was 8 in each case. The half-maximal effective concentration (EC50) with L1210 came out at 0.79 µg/mL (≈ 2.08 µM); in the test with HeLa, 0.14 µg/mL (≈ 0.368 µM).

By EC50 is commonly meant the concentration giving half of the maximal effect. A higher EC50 goes with a less potent agent. By T/C is commonly meant the result in the treated group divided by that in the control group, in per cent.
